Data reported in ChEMBL document CHEMBL1955756, “Design and synthesis of novel sulfonamide-containing bradykinin hB(2) receptor antagonists. Synthesis and structure-relationships of α,α-tetrahydropyranylglycine” (Bioorg Med Chem, 2012).

What follows are compounds tested against T1, B2 bradykinin receptor (Homo sapiens) (UniProt P30411) (assay: (§1) Reversible antagonist activity at human bradykinin B2 receptor expressed in dhfr-deficient CHO cells assessed as inhibition of bradykinin-induced inositol monophosphate accumulation at 100 nM preincubated for 15 mins prior bradykinin induction measured after 45 mins washout by liquid scintillation spectrometry). Conditions: not given.
T1 sequence (whole entry): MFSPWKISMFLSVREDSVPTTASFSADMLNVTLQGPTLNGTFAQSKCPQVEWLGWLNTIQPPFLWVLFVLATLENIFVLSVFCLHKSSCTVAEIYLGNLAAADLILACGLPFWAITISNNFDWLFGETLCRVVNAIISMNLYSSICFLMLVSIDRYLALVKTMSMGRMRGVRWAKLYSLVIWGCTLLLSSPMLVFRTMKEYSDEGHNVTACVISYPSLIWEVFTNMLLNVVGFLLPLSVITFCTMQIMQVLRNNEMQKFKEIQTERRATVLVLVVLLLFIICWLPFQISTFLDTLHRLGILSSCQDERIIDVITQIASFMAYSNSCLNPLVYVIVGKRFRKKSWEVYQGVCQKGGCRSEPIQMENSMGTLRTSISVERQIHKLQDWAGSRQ
Assay type: functional, cell-based
Method in brief: (§2)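 Washout in the IP accumulation assay in CHO/hB2R cells: antagonist (3 µM or 100 nM) pre-incubated 15 min, with medium then fully replaced every 15 min in washed cells. BK (2 nM) added and the reaction stopped after one hour; IP formed quantified. Expressed as % inhibition of time-matched BK responses in vehicle-pre-incubated cells.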

| inhibition [%] | SMILES |
| --- | --- |
| -0 | Cc1cc(C)c2cccc(OCc3c(Cl)ccc(S(=O)(=O)NC4(C(=O)N5CC[N+]6(CCCCC6)CC5)CCOCC4)c3Cl)c2n1 |

The compounds below were run against T2, B2 bradykinin receptor (Homo sapiens, UniProt P30411) (assay: Antagonist activity at human bradykinin B2 receptor expressed in dhfr-deficient CHO cells assessed as inhibition of bradykinin-induced inositol monophosphate accumulation preincubated for 15 mins prior bradykinin induction measured after 40 mins by liquid scintillation spectrometry). Conditions: read-out: pA2 (converted).
T2 sequence (P30411 whole entry): T1 sequence (whole entry)
Assay type: functional, cell-based
Method in brief: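 CHOdhfr-/hB2R cells (1.8×10^5/well) plated overnight at 37 °C, labelled 24 h with myo-[3H]inositol (1 uCi/well). Antagonist pre-incubation 15 min, then BK 1×10^-11 to 1×10^-5 M for 40 min at 37 °C in Hepes pH 7.4 buffer with 25 mM LiCl. IP1 radioactivity by liquid scintillation. Agonist curves fitted for EC50; pA2 = log(CR−1) − log[antagonist].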

| Kb [nM] | SMILES |
| --- | --- |
| 2.51 | Cc1cc(C)c2cccc(OCc3c(Cl)ccc(S(=O)(=O)NC4(C(=O)N5CCC(CNCCC[N+](C)(C)C)CC5)CCOCC4)c3Cl)c2n1 |
| 0.437 | Cc1cc(C)c2cccc(OCc3c(Cl)ccc(S(=O)(=O)NC4(C(=O)N5CCN(C(=O)CCCCN(C)C)CC5)CCOCC4)c3Cl)c2n1 |
| 2.51 | Cc1cc(C)c2cccc(OCc3c(Cl)ccc(S(=O)(=O)NC4(C(=O)N5CCC(CNCCCC[N+](C)(C)C)CC5)CCOCC4)c3Cl)c2n1 |
| 3.16 | Cc1cc(C)c2cccc(OCc3c(Cl)ccc(S(=O)(=O)NC4(C(=O)N5CC[N+](C)(CC[N+](C)(C)C)CC5)CCOCC4)c3Cl)c2n1 |
| 0.794 | Cc1cc(C)c2cccc(OCc3c(Cl)ccc(S(=O)(=O)NC4(C(=O)N5CCN(C(=O)CCC[N+](C)(C)C)CC5)CCOCC4)c3Cl)c2n1 |
| 1 | Cc1cc(C)c2cccc(OCc3c(Cl)ccc(S(=O)(=O)NC4(C(=O)N5CC[N+](C)(CCC[N+](C)(C)C)CC5)CCOCC4)c3Cl)c2n1 |
| 3.16 | Cc1cc(C)c2cccc(OCc3c(Cl)ccc(S(=O)(=O)NC4(C(=O)N5CC[N+]6(CCCC6)CC5)CCOCC4)c3Cl)c2n1 |
| 2.63 | Cc1cc(C)c2cccc(OCc3c(Cl)ccc(S(=O)(=O)NC4(C(=O)N5CC[N+]6(CCCCC6)CC5)CCOCC4)c3Cl)c2n1 |

The compounds below were run against T3, B1 bradykinin receptor (Homo sapiens, UniProt P46663) (assay: Displacement of [3H][desArg9]Lys-Bradykinin from human bradykinin B1 receptor expressed in CHO cells). Conditions: not given.
T3 sequence (P46663 whole entry): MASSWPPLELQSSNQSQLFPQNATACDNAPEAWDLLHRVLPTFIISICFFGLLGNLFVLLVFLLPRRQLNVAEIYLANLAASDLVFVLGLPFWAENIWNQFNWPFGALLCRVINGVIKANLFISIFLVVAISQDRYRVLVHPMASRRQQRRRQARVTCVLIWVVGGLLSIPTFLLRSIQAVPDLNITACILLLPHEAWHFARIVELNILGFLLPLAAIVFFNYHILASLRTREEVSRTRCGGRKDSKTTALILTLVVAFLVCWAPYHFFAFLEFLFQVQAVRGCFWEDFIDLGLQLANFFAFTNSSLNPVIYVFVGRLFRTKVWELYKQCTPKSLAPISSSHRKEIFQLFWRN
Assay type: cell-based

| Ki [nM] | SMILES |
| --- | --- |
| > 10000 | Cc1cc(C)c2cccc(OCc3c(Cl)ccc(S(=O)(=O)NC4(C(=O)N5CCC(CNCCC[N+](C)(C)C)CC5)CCOCC4)c3Cl)c2n1 |
| > 10000 | Cc1cc(C)c2cccc(OCc3c(Cl)ccc(S(=O)(=O)NC4(C(=O)N5CCN(C(=O)CCCCN(C)C)CC5)CCOCC4)c3Cl)c2n1 |
| > 10000 | Cc1cc(C)c2cccc(OCc3c(Cl)ccc(S(=O)(=O)NC4(C(=O)N5CCC(CNCCCC[N+](C)(C)C)CC5)CCOCC4)c3Cl)c2n1 |
| > 10000 | Cc1cc(C)c2cccc(OCc3c(Cl)ccc(S(=O)(=O)NC4(C(=O)N5CC[N+](C)(CC[N+](C)(C)C)CC5)CCOCC4)c3Cl)c2n1 |
| > 10000 | Cc1cc(C)c2cccc(OCc3c(Cl)ccc(S(=O)(=O)NC4(C(=O)N5CCN(C(=O)CCC[N+](C)(C)C)CC5)CCOCC4)c3Cl)c2n1 |
| > 10000 | Cc1cc(C)c2cccc(OCc3c(Cl)ccc(S(=O)(=O)NC4(C(=O)N5CC[N+](C)(CCC[N+](C)(C)C)CC5)CCOCC4)c3Cl)c2n1 |
| > 10000 | Cc1cc(C)c2cccc(OCc3c(Cl)ccc(S(=O)(=O)NC4(C(=O)N5CC[N+]6(CCCC6)CC5)CCOCC4)c3Cl)c2n1 |
| > 10000 | Cc1cc(C)c2cccc(OCc3c(Cl)ccc(S(=O)(=O)NC4(C(=O)N5CC[N+]6(CCCCC6)CC5)CCOCC4)c3Cl)c2n1 |

What follows are compounds tested against T2, B2 bradykinin receptor (assay: Displacement of [3H]-Bradykinin from human bradykinin B2 receptor expressed in CHO cells membrane after 60 mins by scintillation counting). Conditions: not given.
Assay type: cell membranes

| Ki [nM] | SMILES |
| --- | --- |
| 0.158 | Cc1cc(C)c2cccc(OCc3c(Cl)ccc(S(=O)(=O)NC4(C(=O)N5CCC(CNCCC[N+](C)(C)C)CC5)CCOCC4)c3Cl)c2n1 |
| 0.1 | Cc1cc(C)c2cccc(OCc3c(Cl)ccc(S(=O)(=O)NC4(C(=O)N5CCN(C(=O)CCCCN(C)C)CC5)CCOCC4)c3Cl)c2n1 |
| 0.0501 | Cc1cc(C)c2cccc(OCc3c(Cl)ccc(S(=O)(=O)NC4(C(=O)N5CCC(CNCCCC[N+](C)(C)C)CC5)CCOCC4)c3Cl)c2n1 |
| 0.251 | Cc1cc(C)c2cccc(OCc3c(Cl)ccc(S(=O)(=O)NC4(C(=O)N5CC[N+](C)(CC[N+](C)(C)C)CC5)CCOCC4)c3Cl)c2n1 |
| 0.126 | Cc1cc(C)c2cccc(OCc3c(Cl)ccc(S(=O)(=O)NC4(C(=O)N5CCN(C(=O)CCC[N+](C)(C)C)CC5)CCOCC4)c3Cl)c2n1 |
| 0.1 | Cc1cc(C)c2cccc(OCc3c(Cl)ccc(S(=O)(=O)NC4(C(=O)N5CC[N+](C)(CCC[N+](C)(C)C)CC5)CCOCC4)c3Cl)c2n1 |
| 0.631 | Cc1cc(C)c2cccc(OCc3c(Cl)ccc(S(=O)(=O)NC4(C(=O)N5CC[N+]6(CCCC6)CC5)CCOCC4)c3Cl)c2n1 |
| 0.398 | Cc1cc(C)c2cccc(OCc3c(Cl)ccc(S(=O)(=O)NC4(C(=O)N5CC[N+]6(CCCCC6)CC5)CCOCC4)c3Cl)c2n1 |

These compounds were tested against T1, B2 bradykinin receptor (Homo sapiens) (assay: as §1, with “30” for “45”). Conditions: not given.
Assay type: functional, cell-based
Method in brief: as §2

| inhibition [%] | SMILES |
| --- | --- |
| 9 | Cc1cc(C)c2cccc(OCc3c(Cl)ccc(S(=O)(=O)NC4(C(=O)N5CC[N+]6(CCCCC6)CC5)CCOCC4)c3Cl)c2n1 |

These compounds were tested against T1, B2 bradykinin receptor (Homo sapiens) (assay: as §1, with “15” for “45”). Conditions: not given.
Assay type: functional, cell-based
Method in brief: as §2

| inhibition [%] | SMILES |
| --- | --- |
| 72 | Cc1cc(C)c2cccc(OCc3c(Cl)ccc(S(=O)(=O)NC4(C(=O)N5CC[N+]6(CCCCC6)CC5)CCOCC4)c3Cl)c2n1 |
